Measurements taken from ChEMBL document CHEMBL1141164, “Design and synthesis of a series of melamine-based nitroheterocycles with activity against Trypanosomatid parasites” (J Med Chem, 2005).

Key:
[1] = test system: Trypanosoma brucei brucei; experiment: In vitro inhibitory concentration against blood stream Trypanosoma brucei brucei AT1 wild type incubated for 72 h at 37 degree C; format: functional, organism-based
In short: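 Wild-type T. b. brucei trypomastigotes, tested alongside the P2 knockout (TbAT1-/-). Alamar Blue viability assay used to derive IC50 values.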

[2] = test system: Trypanosoma brucei brucei; experiment: In vitro inhibitory concentration against blood stream Trypanosoma brucei brucei AT1 knockout mutant with a non functional P2 transporter incubated for 72 h at 37 degree C; format: organism-based
In short: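 Bloodstream T. b. brucei trypomastigotes, wild type or P2 transporter knockout (TbAT1-/-), were tested side by side. Viability was read by Alamar Blue fluorescence and IC50 values were determined.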

[3] = test system: Trypanosoma brucei rhodesiense; experiment: Inhibitory concentration in vitro against blood stream Trypanosoma brucei rhodesiense incubated for 72 hr at 37 degree C; format: functional, organism-based
In short: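 T. b. rhodesiense STIB900 trypomastigotes, a 1982 human isolate from Tanzania, grown in minimum essential medium with 2-mercaptoethanol and 15% heat-inactivated horse serum. Drug dilutions 90 to 0.123 μg/mL, 72 h at 37 °C, 5% CO2.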

L6 = experiment: Concentration causing cytotoxicity to 50% of L-6 rat skeletal myoblasts; format: functional, cell-based
In short: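 L-6 rat skeletal myoblasts run in the same Alamar Blue assay as the trypanosome screen. Serial dilutions spanning 90 to 0.123 μg/mL, 72 h at 37 °C under 5% CO2, then Alamar Blue for a further 2–4 h. Fluorescence read at ex 536/em 588 nm and expressed as % of control to give IC50.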

Trypanosoma cruzi [4] = experiment: In vitro inhibitory concentration against intracellular amastigotes of Trypanosoma cruzi in rat skeletal myoblasts incubated for 37 degree C for 4 days; format: functional, organism-based; conditions: 96 h
In short: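 L-6 myoblasts seeded at 2000 cells/well in RPMI 1640 with 10% FBS and 2 mM L-glutamine. After 24 h, 5000 T. cruzi Tulahuen C2C4 (LacZ) trypomastigotes added with serial drug dilution. Incubated 4 days at 37 °C in 5% CO2, then CPRG/Nonidet added.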

Mus musculus [5] = experiment: In vivo antitrypanosomal activity at a dose of 4*20 mg/kg, i.p., in mice infected with Trypanosoma brucei brucei STIB 795 strain; 0/4; format: functional
Mus musculus [6] = experiment: In vivo antitrypanosomal activity at a dose of 4*20 mg/kg, i.p., in mice infected with Trypanosoma brucei brucei STIB 795 strain, measured as survival days (control 7 days); format: functional
Trypanosoma cruzi [7] = experiment: In vivo percent inhibition of compound at a dose of 50 mg/kg, i.p., for 5 doses in mice infected with Trypanosoma cruzi; conditions: ip
Trypanosoma cruzi [8] = experiment: In vivo activity at a dose of 50 mg/kg, i.p., for 5 doses in mice infected with Trypanosoma cruzi, measured as survival days (control 13 days); conditions: route intraperitoneal
Leishmania donovani = experiment: Inhibitory concentration in vitro against intracellular amastigotes of Leishmania donovani in mouse peritoneal macrophages incubated for 96 hr at […]; tox is toxic to macrophages

CN(C)c1nc(N)nc(N/N=C/c2ccc([N+](=O)[O-])o2)n1
IC50 [1]: 5.36 µM | IC50 [2]: 3.09 µM | IC50 [3]: 0.053 µM | IC50 (L6): 110 µM | IC50 (Trypanosoma cruzi [4]): 0.29 µM | Cured/Infected (Mus musculus [5]): 0 | Survival (Mus musculus [6]): 18.3 days | inhibition in vivo at 50 mg/kg (Trypanosoma cruzi [7]): 45% | Survival (Trypanosoma cruzi [8]): 14 days | IC50 (Leishmania donovani): Toxic
